Tested on: MS2 coat protein
Experiment: apparent Kd, MS2 coat protein; higher = weaker binding; RNA-MaP array; FMN 200 µM where present
Summary of the method: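 Designs were transcribed by stalled E. coli RNA polymerase on Illumina sequencing-chip clusters. They were titrated with SNAP-549-labelled MS2 coat protein from 0.7 or 1.5 nM, doubling to 3 µM, without and then with constant ligand. Buffer: 100 mM Tris-HCl pH 7.5, 80 mM KCl, 4 mM MgCl2, BSA, DTT, yeast tRNA, Tween-20. Green signal was normalised to red-channel RNA signal and control-cluster median Fmax. Apparent Kd is the median of filtered per-cluster binding-curve fits.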

[1] = designed as: ON switch for flavin mononucleotide, no ligand
[2] = ligand present: flavin mononucleotide, designed as: ON switch for flavin mononucleotide
[3] = designed as: OFF switch for flavin mononucleotide, no ligand
[4] = ligand present: flavin mononucleotide, designed as: OFF switch for flavin mononucleotide

Sequence | apparent Kd [1] | apparent Kd [2] | apparent Kd [3] | apparent Kd [4]
AAAAAAAAAGUGCAGGAUAUCCUCAUGGCUACAUGAGGAUCACCCAUGUGAAGAAAAGCACAUGAGGAGAAGGGCACAAAAAAAAA | 23.4 nM | 12.3 nM | – | –
AAAAAAAAUGUGUAGGAUAUCAGUAAAAAUACAUGAGGAUCACCCAUGUUCAAAAAAAAAAAAACUGAGAAGGACGUGGAUGGUCC | 79 nM | 59.9 nM | – | –
AAAAAACAUGAGGAUCACCCAUGUAAAAAAAUCGCAGGAUAUACGGUCGCGAAAGCGACCGUAGAAGGGCGAUCCU | 251 nM | 94.8 nM | – | –
AAAAAACAUGAGGAUCACCCAUGUCCAAAAAAAAAAGGAUAUGCAAAAAAAAAAAAAAAAGCAGAAGGUUUAAAAA | 68.4 nM | 74.7 nM | – | –
AAAAAACAUGAGGAUCACCCAUGUGAGGAUAUCCAAAAGUUAAAUAAAAAGACGAAAAGGAGAAGGCGCAAAAA | – | – | 110 nM | 84.2 nM
AAAAAGCGAGGAUAUACAUAGCUAAGACAUGUAAGCGAAAAACAUGAGGAUCACCCAUGUAGAAGGCGCAAAAA | – | – | 17.7 nM | 18.2 nM
AAAAAGGCAGGAUAUACAUGAGGAUCACCCAUGUAGUUGACAAAAAAGAGUCAACAGUGUAGAAGGGCCAAAAA | – | – | 19.3 nM | 24.6 nM
AAAAAGGGAGGAUAUACAUGAGGAUCACCCAUGUAUCAGACGAAAAAGAGUCUGAAGUGUAGAAGGCCCAAAAA | – | – | 18.3 nM | 27.4 nM
AAAACAUGAGGAUCACCCAUGUAAAGAUCGGUUAAUAGAGGUGAGGAUAUACGAAGUUAAAGCUGGUAGAAGGCACUGGGUACA | 78.5 nM | 51.3 nM | – | –
AAAACAUGAGGAUCACCCAUGUAUAGAUCGGUUGAUAGGAGUGAGGAUAUGCUUAAAAUAAGGUAGCAGAAGGCACUGGGUACA | 37.1 nM | 40.1 nM | – | –
AAAACAUGAGGAUCACCCAUGUUAAGAUCGGUCAAUAGAAGUGAGGAUAUACGAAGUUAAGGCUGGUAGAAGGCACUGGGUACA | 43.5 nM | 37.1 nM | – | –
AAAACAUGAGGAUCACCCAUGUUUAGAUCGGUCGAUAGAAGUGAGGAUAUACGAAGUUAAGGCUGGUAGAAGGCACUGGGUACA | 39.8 nM | 33.3 nM | – | –
AAAACCAGAGGAUAUGCGCAUAGAUCAGACUUUGUUUCUUAACAUGAGGAUCACCCAUGUAGAAGGCUGUAAAA | – | – | 17.3 nM | 15.4 nM
AAAACGUCAGGAUAUCCAAUAUAUGACAUGAGGAUCACCCAUGUUUCCACUCGUACCUCCGGAGAAGGGACAAAUA | – | – | 41.5 nM | 34 nM
AAAACGUGAGGAUAUGCACCAACCAAGGUUUUUCGGGUACGACAUGAGGAUCACCCAUGUAGAAGGCACGAAAA | – | – | 16.2 nM | 12.9 nM
AAAAGAACGGCAGGAUAUGCAAGCACUGACCUCCCAAAAUAAAGAAACAUGAGGAUCACCCAUGUGCAGAAGGGCCAAAAGUGC | – | – | 13.6 nM | 12.3 nM
AAAAGACAUGAGGAUCACCCAUGUCAAAACGUGGGAGGAUAUGUAUGGAAACCAGACUGUACAGAAGGCCUCUGUC | 41.7 nM | 131 nM | – | –
AAAAGACAUGAGGAUCACCCAUGUCAAGACAUAGGAGGAUAUGUCUGGAAAAAAGACUGGACAGAAGGCCUUUGUC | 19.9 nM | 17.4 nM | – | –
AAAAGACAUGAGGAUCACCCAUGUGAAAACGUAGGAGGAUAUGUAUGGAAACCAUACUGUACAGAAGGCCUUUGUC | 28.1 nM | 29.7 nM | – | –

Sequence | apparent Kd [1] | apparent Kd [2] | apparent Kd [3] | apparent Kd [4]
AAAAGAGUAGGAUAUCUGACGCGAAACAUGAGGAUCACCCAUGUAGGGCGGUCCUGCUUAAGAGAAGGGCUCAAAU | – | – | 99.6 nM | 230 nM
AAAAGGUCAGGAUAUGCGAGCGGCAGGGAGGCAGGUCGGUGGCAGAAGGGACAUGAGGAUCACCCAUGUUAAAA | – | – | 35 nM | 34.1 nM
AAAAGUUAAGGAUAUACAGGGAGCCGCGGCGACUCGCCGCAACAUGAGGAUCACCCAUGUAGAAGGUAGCCAAA | – | – | 27.6 nM | 62.8 nM
AAAAUAAGAACAGGAUAUGUGGGUUCGAAAAGCAAAGCUUUCCACAUGAGGAUCACCCAUGUGCCACAGAAGGGUUCGGGUGAU | 69.1 nM | 27.4 nM | – | –
AAAAUAAGAACAGGAUAUGUGGGUUCGAAGAGCAAAACUCUCCACAUGAGGAUCACCCAUGUGCCACAGAAGGGUUCGGGUGAU | 66.9 nM | 12.4 nM | – | –
AAAAUAAGGCGAGGAUAUCGACAGCAUGUGUGACGAGAAGGCGCGAUAGGUGGGUUCCUUGACAUGAGGAUCACCCAUGUAGAA | – | – | 65.7 nM | 114 nM
AAAAUCAAUAGAGGAUAUUCAUACACUACAUACGGAGAAGGCUAACAAUCAUGAGGACAUGAGGAUCACCCAUGUUGUGACCAU | 25.9 nM | 17.1 nM | – | –
AAAAUGGUACAGAAGGCGGAGCCCAACAUGAGGAUCACCCAUGUAUGGGUGUCGUCAGUAGUUACCGAGGAUAUGUAUCGGUAU | – | – | 6.42 nM | 7.1 nM
AAAAUGUGAGGAUAUGCGAAGGCGUCUGAUAGACGAGGCUAGCAGAAGGCACAUGAGGAUCACCCAUGUCCAAA | – | – | 40.3 nM | 60.3 nM
AAACAAGGAUCAGGAUAUGUGAAAGUAGACCGACAUGAGGAUCACCCAUGUACGACAAGACUCGUACAGAAGGGAUGCACAUGA | 73.3 nM | 165 nM | – | –
AAACACGGACAUGAGGAUCACCCAUGUGGCGAAAGCCUUGGGAGAAGGAUUAAUGCAAAGCAUAAAUAGGAUAUUCAUACCGUG | 1270 nM | 243 nM | – | –
AAACACGGACAUGAGGAUCACCCAUGUGGCGAAAGCCUUGGGAGAAGGCAGUAUGCAAAGCAUUCUGAGGAUAUCCAUACCGUG | 18.4 nM | 6.63 nM | – | –
AAACAUGUCCGAGGAUAUCUGGAAACAUUUUCAAGAGAAGGCGGACAUGAGGAUCACCCAUGUCUCUCCUCAUCAAAUCCAAUU | – | – | 8.37 nM | 51.1 nM
AAACCACAUGAGGAUCACCCAUGUAAAAAUAUGGGAGGAUAUCGGAAUAAAAUAAAGAAACGAGAAGGCCUAAAAA | 153 nM | 35.9 nM | – | –
AAACUGCAUGUGAGGAUAUGCACCGACUAAACCGGGCAGAAGGCACAUGAGGAUCACCCAUGUCAUCCUAUUGC | – | – | 8.62 nM | 18.1 nM
AAAGAGGCGGAUCGCAACUACCAGCAGGAUAUGGGUGUUUUUACAUGAGGAUCACCCAUGUACAUCUAGAAGGGUUGGGUGUCC | 576 nM | 76.6 nM | – | –
AAAGCAACAUGAGGAUCACCCAUGUAGGAUAUCGCUAUUGUAAUCAUGAAACAUGAUUACAAUAGCGAGAAGGACAUAUGGCCC | – | – | 10.8 nM | 31.7 nM
AAAGGACGAGGAUAUACAUGAGGAUCACCCAUGUAAAAAACAUAAUAAAAGAACUUAUGUAGAAGGCGUCCAAA | – | – | 58.6 nM | 336 nM
AAAGUACAUGAGGAUCACCCAUGUUGGAACAAAGCAGGAUAUGUACAAAAGGAAAUAAAUACAGAAGGGCUAAGAA | 36.5 nM | 21.2 nM | – | –

Sequence | apparent Kd [1] | apparent Kd [2] | apparent Kd [3] | apparent Kd [4]
AAAGUGUGAGGAUAUCCGGGACUGGGCCGGGAGGUUCGGAAGGAGAAGGCACAUGAGGAUCACCCAUGUAACGG | – | – | 59.3 nM | 44.3 nM
AAAUAAACUAGCAUAAUAUCCUCACAUGAGGAUCACCCAUGUCAGGAUAUUUGUCCUAAAAGGACAGAGAAGGGACGUGCUAGA | – | – | 5.07 nM | 6.27 nM
AAAUAAGUUGCAGGAUAUUAUUUUUAAUAAAUAUAAGAAGGGCAACAAACCUCACAUGAGGAUCACCCAUGUACCCAUGUAUCU | – | – | 64.3 nM | 35.6 nM
AAAUACGUAAAGGACACAUGAGGAUCACCCAUGUUUCUGUUCAAGGAUAUGAGGUGAAUGAUCCGUCAGAAGGUGAACUUGCUU | 117 nM | 624 nM | – | –
AAAUAGCGAGGAUAUACAUGAGGAUCACCCAUGUGGACUGAUGUCGCGUGAUUCAGUGGUAGAAGGUGCUCAAA | – | – | 45.4 nM | 76.3 nM
AAAUGACAUGAGGAUCACCCAUGUCCACCAAAUGGAGGAUAUUGGACGGCAAAACGUUGUUAAGAAGGCCGAAAUU | 27.6 nM | 22.3 nM | – | –
AAAUGCGUAAAGGACACAUGAGGAUCACCCAUGUUUCUGUCCAAGGAUAUGAGGUGAAUGAUCCGUCAGAAGGUGGACUUGCUU | 114 nM | 220 nM | – | –
AAAUUUAACGAAGGAUAUGCUAACAUGAGGAUCACCCAUGUGUGCUUUGUGUUGCUGAAAUUGGAGCAGAAGGUCGUAUACAUA | – | – | 95.4 nM | 145 nM
AACAAUCUAUCUGAGGAUAUCAUGAAAAAAACAUGAGGAUCACCCAUGUGCAGGAAAACUGCAUAUGAGAAGGCAGAUAGAUUGG | 618 nM | 31.6 nM | – | –
AACAGCUCGUCAGGAUAUACAAUACUGCUUCGGCAGUAUGAUAAGAUAACAUGAGGAUCACCCAUGUAGAAGGGACGAGCUGAA | – | – | 6.23 nM | 7.47 nM
AACAGUACAGGAUAUACAUGAGGAUCACCCAUGUGAAGAUUAAGUGGUGUACCACUAAGUAGAAGGGUACUGGA | – | – | 28.8 nM | 126 nM
AACAGUAGAGGAUAUACAUGAGGAUCACCCAUGUGAGAAUUACGUGGCGUACCACGAAGUAGAAGGCUACUGGA | – | – | 61.3 nM | 302 nM
AACAUACUAUACAUGAGGAUCACCCAUGUUUGGGCACUGUACAGAAGGCACGGGCAAAUGCGAGGUGAGGAUAUGUAGUUAGUG | 64.8 nM | 18.8 nM | – | –
AACAUGGUACAGAAGGGCAAUUUAUUUAUUUAUUAUUUAGAACAGCAUUGCAGGAUAUGUUUAACAUGAGGAUCACCCAUGUAC | 84.4 nM | 15.8 nM | – | –
AACCUAUUACAGAAGGCCAGCUACAUGAGGAUCACCCAUGUCGAGUCAUGGAGGAUAUGUAGUAAUUCACUCGCAGAUGAGUAC | 29.8 nM | 5.33 nM | – | –
AACCUAUUACAGAAGGCCAGCUACAUGAGGAUCACCCAUGUCGAGUCAUGGAGGAUAUGUAGUAAUUUACUCGCAGAUGAGUGC | 24.4 nM | 4.9 nM | – | –
AACGCGUCAGGAUAUGCCAUAAAUUACCUAAUACAACCAUAGCAGAAGGGACAUGAGGAUCACCCAUGUAAAUA | – | – | 32.1 nM | 25.2 nM
AACGUGUAAGGAUAUGCUGCUCGUCACAAAAGUGAUGAGUAGCAGAAGGUACAUGAGGAUCACCCAUGUAAAGA | – | – | 35.4 nM | 73.8 nM

From the EternaBench riboswitch data
